Measured values from ChEMBL document CHEMBL3244100, “Effect of sparsomycin analogues on the puromycin-peptidyl transferase reaction on ribosomes” (J Med Chem, 1978).
The source made the active and inactive calls. The rule behind the calls is not given here.

Assays:
[1] = target: Bacterial 70S ribosome; assay: Competitive inhibition of peptidyl transferase activity of Escherichia coli ribosome using Ac[14C]-L-Phe-tRNA/puromycin as donor/acceptor substrate assessed as acetyl[14C]phenylalanylpuromycin formation by double reciprocal plot analysis
How it was run: (§1)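 E. coli washed ribosomes (2.78 A260 units) charged with 20.8 pmol Ac[14C]Phe-tRNA in 100 mM Tris-Cl pH 7.5, 100 mM NH4Cl, 15 mM Mg(OAc)2, 0.65 mM DTT, 1.2 mM GTP, FWR, poly(U), 8 min at 28 °C. Mixture then added to puromycin with or without inhibitor, 28 °C. Product measured radiometrically. Ki from double reciprocal plots; highest concentration tested 2 × 10^-4 M.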

[2] = target: Bacterial 70S ribosome; assay: Competitive inhibition of peptidyl transferase activity of Escherichia coli ribosome using Ac[14C]-L-Phe-tRNA/puromycin as donor/acceptor substrate assessed as acetyl[14C]phenylalanylpuromycin formation by Dixon plot analysis
[3] = target: T1, Bacterial 70S ribosome (Bacteria) (UniProt P0A7V0+P60723+P0AG67+P0A7R5+P0A7R9+P0A7S3+P0A7S9+P0AG59+P0ADZ4+P0A7T3+P0AG63+P0A7T7+P0A7U3+P0A7U7+P68679+P0A7V3+P0A7V8+P0A7W1+P02358+P02359+P0A7W7+P0A7X3+P0A7J3+P0A7J7+P0AA10+P0ADY3+P02413+P0ADY7+P0AG44+P0C018+P0A7K6+P0A7L0+P0A7L3+P0AG48+P61175+P0ADZ0+P60624+P68919+P0A7L8+P0A7M2+P0A7M6+P60422+P0AG51+P0A7N1+P0A7M9+P0A7N4+P0A7N9+P0A7P5+P0A7Q1+Q2EEQ2+P0A7Q6+P60438+P62399+P0AG55+P0A7K2); assay: Competitive inhibition of peptidyl transferase activity of Escherichia coli ribosome using Ac[14C]-L-Phe-tRNA/puromycin as donor/acceptor substrate assessed as acetyl[14C]phenylalanylpuromycin formation at 2 x 10^-4 M by double reciprocal plot analysis; how it was run: as §1
[4] = target: T1, Bacterial 70S ribosome (Bacteria); assay: Competitive inhibition of peptidyl transferase activity of Escherichia coli ribosome using Ac[14C]-L-Phe-tRNA/puromycin as donor/acceptor substrate assessed as acetyl[14C]phenylalanylpuromycin formation at 10^-6 M preincubated for 15 mins prior to puromycin addition
How it was run: (§2)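 Ribosomes charged with Ac[14C]-L-Phe-tRNA as in the binding step (poly(U), GTP, FWR, Mg2+, 8 min, 28 °C). The charged mixture was preincubated with 10^-6 M inhibitor for 15 min at 28 °C before adding 10^-4 M puromycin. Ac[14C]Phe-puromycin formation was followed over time at 28 °C.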

[5] = target: T1, Bacterial 70S ribosome (Bacteria); assay: Competitive inhibition of peptidyl transferase activity of Escherichia coli ribosome using Ac[14C]-L-Phe-tRNA/puromycin as donor/acceptor substrate assessed as acetyl[14C]phenylalanylpuromycin formation incubated with donor substrate/enzyme prior to puromycin addition; how it was run: as §2

For CCCCCC(CO)NC(=O)/C=C/c1c(C)[nH]c(=O)[nH]c1=O (racemic), the Ki [1] was 2300 nM.

For CCCSCC(CO)NC(=O)/C=C/c1c(C)[nH]c(=O)[nH]c1=O (racemic), the Ki [1] was 2000 nM and the Ki [2] was 2000 nM.

In the case of Cc1[nH]c(=O)[nH]c(=O)c1/C=C/C(=O)NC(C)CO (racemic), the inhibition [3] is reported as “inactive”.

In the case of CCCSC[C@H](CO)NC(=O)/C=C/c1c(C)[nH]c(=O)[nH]c1=O, the Ki [1] is reported as 1100 nM.

Cc1[nH]c(=O)[nH]c(=O)c1/C=C/C(=O)NC(CO)CSCc1ccccc1 (racemic) showed a Ki [1] of 1210 nM.

For CCCSC[C@@H](CO)NC(=O)/C=C/c1c(C)[nH]c(=O)[nH]c1=O, the inhibition [3] was “inactive”.

For CSC[S@@+]([O-])CC(CO)NC(=O)/C=C/c1c(C)[nH]c(=O)[nH]c1=O (stereo partly specified) [SPARSOMYCIN], the Ki [1] was 500 nM and the inhibition [4] was “Active”.

For CSCSCC(CO)NC(=O)/C=C/c1c(C)nc(O)nc1O (racemic), the Ki [1] was 1090 nM and the inhibition [5] was “Active”.
